The results in this text go back to ChEMBL document CHEMBL1687903, “Claurailas A-D, cytotoxic carbazole alkaloids from the roots of Clausena harmandiana” (J Nat Prod, 2011).

One experiment deals with NCI-H187. Description: Cytotoxicity against human NCI-H187 by resazurin microplate assay. Type of experiment: functional, cell-based. The procedure, abridged: (§1)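 Resazurin microplate assay (REMA) on human epidermoid carcinoma KB and human small cell lung cancer NCI-H187 lines, with ellipticine as reference substance. Activity reported as IC50 in μM.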
(The colour change of resazurin is a common sign of viable cells or microbes.)

Another experiment relates to Vero. Kind of experiment: Cytotoxicity against african green monkey Vero cells by green fluorescent protein microplate assay. Type of experiment: cell-based. Particulars: Chlorocebus sabaeus. The procedure, abridged:
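Green fluorescent protein-based assay on Vero cells (African green monkey kidney), used as the normal-cell counterscreen, with ellipticine as reference substance. Activity reported as IC50 in μM.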

For another experiment, the system named is KB. Description: Cytotoxicity against human KB cells by resazurin microplate assay. Type of experiment: functional, cell-based. The procedure, abridged:
as §1

Usually IC50 stands for the midpoint of a concentration-inhibition curve. For the compound `COC(=O)c1cc(O)c2[nH]c3ccccc3c2c1` [CLAUSINE E], the 50% inhibitory concentration (IC50) was determined as 94.6 µM in the experiment with NCI-H187, 152 µM in the experiment with Vero and 108 µM in the experiment with KB.

Take `COc1ccc2c(c1)[nH]c1c(OC)cc(C=O)cc12` [CLAURAILAS A]: the concentration for half-maximal inhibition (IC50) in the experiment with NCI-H187 was 13.5 µM; in the experiment on Vero it was over 200 µM; with KB, over 200 µM.

Consider `COc1cc(C=O)cc2c1[nH]c1ccccc12` [MURRAYANINE], for which the half-maximal inhibitory concentration (IC50) with NCI-H187 was 11.5 µM; with Vero, over 200 µM; in the experiment on KB it was 72.2 µM.

Consider `COc1ccc2c(c1)[nH]c1cc(OC)c(C(=O)O)cc12` [CLAUSINE K], for which the IC50 with NCI-H187 is 139 µM; in the experiment with Vero it was 178 µM; with KB, over 200 µM.

`Cc1c2ccncc2c(C)c2c1[nH]c1ccccc12` [ELLIPTECINE]: the IC50 stood at 2.76 µM with NCI-H187 and 3.82 µM with Vero.

Turning to `O=Cc1cc2c(cc1O)[nH]c1cc(O)ccc12` [CLAUSINE O], the concentration for half-maximal inhibition (IC50) was determined as 74.7 µM in the experiment on NCI-H187, 64.6 µM in the experiment with Vero and 59.6 µM in the experiment on KB.

For `Cc1cc2c([nH]c3c(O)cccc32)c2c1OC(C)(C)C=C2` [CLAURAILAS B], the concentration for half-maximal inhibition (IC50) in the experiment with NCI-H187, with Vero and in the experiment on KB was over 200 µM in each case.

Regarding `COC(=O)c1ccc2[nH]c3ccc4c(c3c2c1)C=CC(C)(C)O4` [CLAURAILAS C], the IC50 with NCI-H187, with Vero and in the experiment on KB was over 200 µM throughout.

For the compound `CC1(C)C=Cc2c(ccc3[nH]c4cc(O)c(C=O)cc4c23)O1` [CLAURAILAS D], the 50% inhibitory concentration (IC50) came out at 7.54 µM in the experiment on NCI-H187, 29.4 µM with Vero and 30.6 µM with KB.

In the case of `COc1ccc2c(c1)[nH]c1c(O)cc(C=O)cc12`, the IC50 with NCI-H187 is 10.4 µM; with Vero, 180 µM; with KB it was 10.7 µM.

In the case of `C=CC(C)(C)c1c2c(c(O)c3ccc(=O)oc13)C=CC(C)(C)O2` [NORDENTATIN], the IC50 with NCI-H187 is 11.8 µM; with Vero, 56.4 µM; in the experiment with KB, 20.6 µM.

As for `C=CC(C)(C)c1c2c(c(OC)c3ccc(=O)oc13)C=CC(C)(C)O2` [DENTATIN], the IC50 was 45.4 µM in the experiment on NCI-H187, over 200 µM with Vero and 114 µM with KB.

On to `CC(C)=CCc1c(O)c(C=O)cc2c1[nH]c1ccccc12` [HEPTAPHYLLINE], for which the IC50 in the experiment with NCI-H187 came out at 1.32 µM; in the experiment with Vero it was 92.5 µM; with KB it was 1.61 µM.

In the case of `Cc1cc2c([nH]c3ccccc32)c2c1OC(C)(C)C=C2` [GRINIMIBINE], the values for the concentration for half-maximal inhibition (IC50) in the experiment with NCI-H187, in the experiment with Vero and with KB were 22.4 µM, over 200 µM and 7.02 µM, respectively.

For the compound `COc1c2c(cc3oc(=O)ccc13)OC(C)(C)C=C2` [XANTHOXYLETIN], the values for the IC50 with NCI-H187, with Vero and in the experiment on KB were over 200 µM, over 200 µM and 133 µM, respectively.

For the compound `COc1ccc2c(c1)[nH]c1c(CC=C(C)C)c(O)c(C=O)cc12`, the 50% inhibitory concentration (IC50) is 1.68 µM in the experiment on NCI-H187, over 200 µM with Vero and 2.75 µM in the experiment on KB.

Regarding `O=Cc1cc(O)c2[nH]c3ccccc3c2c1` [O-DEMETHYLMURRAYANINE], the IC50 came to 19.2 µM in the experiment on NCI-H187, 104 µM with Vero and 5.49 µM with KB.

For `COc1ccc2c(c1)[nH]c1cc(OC)c(C=O)cc12` [LANSINE], the IC50 was 102 µM in the experiment with NCI-H187, over 200 µM in the experiment on Vero and over 200 µM with KB.

In the case of `CC(C)=CCc1c(O)c(C=O)cc2c1[nH]c1cc(O)ccc12` [7-HYDROXYHEPTAPHYLLINE], the IC50 was determined as 14.6 µM with NCI-H187, 41.2 µM in the experiment on Vero and 27.9 µM in the experiment on KB.
